Source: ChEMBL document CHEMBL1921703 (Eur J Med Chem, 2011)

Experiments:
[1] = Chemical stability of the compound in phosphate buffer at pH 8.0 assessed as half life at 250 umol/mL by HPLC analysis; type: physicochemical
Method in brief: (§1)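 Each compound, added as methanol stock, was incubated in phosphate buffer at pH 2.5, 5.0, 7.4 or 8.0 (1:4 v/v) at 37 °C. Samples were taken at 0, 1, 3, 6, 12 and 24 h. Remaining ester was measured by HPLC-UV at 238 nm on C18 with methanol-water 80:20. The pseudo-first-order rate constant came from linear regression of ln(peak area) against time, and half-life followed from it.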

Liver = assay: Drug uptake in Kunming mouse liver assessed as naproxen level at dose equivalent to 10 mg/kg, iv of naproxen administered as single dose measured by HPLC analysis; type: ADME, organism-based; parameters: dose 10 mg/kg, route intravenous; details: in vivo
[2] = Chemical stability of the compound in phosphate buffer at pH 2.5 assessed as first order rate constant of compound disappearance at 250 umol/mL by HPLC analysis; type: physicochemical; method in brief: as §1
[3] = Chemical stability of the compound in phosphate buffer at pH 7.4 assessed as first order rate constant of compound disappearance at 250 umol/mL by HPLC analysis; type: physicochemical; method in brief: as §1
[4] = Chemical stability of the compound in phosphate buffer at pH 5 assessed as first order rate constant of compound disappearance at 250 umol/mL by HPLC analysis; type: physicochemical; method in brief: as §1
Plasma [5] = assay: Metabolic stability in mouse plasma assessed as first order rate constant of compound disappearance at 250 umol/mL by HPLC analysis; type: ADME, cell-free
Method in brief: (§2)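 Mouse plasma, diluted with two volumes of water, or brain homogenate (1:5 w/v in cold pH 7.4 phosphate buffer) was spiked with methanol stock (1:4 v/v) and incubated at 37 °C. Aliquots taken at 0–90 min were quenched with acetonitrile and centrifuged. Remaining prodrug was measured by HPLC-UV at 238 nm. Rate constant came from ln(peak area) regression against time, and half-life followed from it.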

Brain [6] = assay: Metabolic stability in mouse brain homogenate assessed as first order rate constant of compound disappearance at 250 umol/mL by HPLC analysis; type: ADME, tissue-based; method in brief: as §2
[7] = Metabolic stability in mouse plasma assessed as half life at 250 umol/mL by HPLC analysis; type: ADME, cell-free; method in brief: as §2
[8] = Chemical stability of the compound in phosphate buffer at pH 2.5 assessed as half life at 250 umol/mL by HPLC analysis; type: physicochemical; method in brief: as §1
Brain [9] = assay: Prodrug conversion in mouse brain homogenate assessed as naproxen release at 250 uM/mL by HPLC analysis; type: ADME, tissue-based; details: in vitro, TDE = time-dependent effect
Method in brief: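 Prodrugs were incubated at 37 °C for up to 90 min in mouse brain homogenate (1:5 w/v in pH 7.4 phosphate buffer). […] Peak areas were normalised to the reference prodrug peak at 15 min, SD n = 3.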

Brain [10] = assay: AUC (0 to t) in Kunming mouse brain at dose equivalent to 10 mg/kg, iv of naproxen administered as single dose; type: ADME, organism-based; parameters: dose 10 mg/kg, route intravenous; details: in vivo
[11] = Metabolic stability in mouse brain homogenate assessed as half life at 250 umol/mL by HPLC analysis; type: ADME, tissue-based; method in brief: as §2
Kidney = assay: Drug uptake in Kunming mouse kidney assessed as naproxen level at dose equivalent to 10 mg/kg, iv of naproxen administered as single dose measured by HPLC analysis; type: ADME, organism-based; parameters: dose 10 mg/kg, route intravenous; details: in vivo
[12] = Chemical stability of the compound in phosphate buffer at pH 5 assessed as half life at 250 umol/mL by HPLC analysis; type: physicochemical; method in brief: as §1
Plasma [13] = assay: Prodrug conversion in Kunming mouse plasma assessed as compound hydrolysis to naproxen at dose equivalent to 10 mg/kg, iv of naproxen measured by HPLC analysis; type: ADME, organism-based; parameters: dose 10 mg/kg, route intravenous; details: in vivo
Muscle tissue = assay: Drug uptake in Kunming mouse muscle assessed as naproxen level at dose equivalent to 10 mg/kg, iv of naproxen administered as single dose measured by HPLC analysis; type: ADME, organism-based; parameters: dose 10 mg/kg, route intravenous; details: in vivo
[14] = Chemical stability of the compound in phosphate buffer at pH 7.4 assessed as half life at 250 umol/mL by HPLC analysis; type: physicochemical; method in brief: as §1
[15] = Chemical stability of the compound in phosphate buffer at pH 8.0 assessed as first order rate constant of compound disappearance at 250 umol/mL by HPLC analysis; type: physicochemical; method in brief: as §1
Heart = assay: Drug uptake in Kunming mouse heart assessed as naproxen level at dose equivalent to 10 mg/kg, iv of naproxen administered as single dose measured by HPLC analysis; type: ADME, organism-based; parameters: dose 10 mg/kg, route intravenous; details: in vivo
Plasma [16] = assay: AUC (0 to t) in Kunming mouse plasma at dose equivalent to 10 mg/kg, iv of naproxen administered as single dose; type: ADME, organism-based; parameters: dose 10 mg/kg, route intravenous; details: in vivo
in vivo [17] = details: Kunming, mouse, brain, iv, 10 mg/kg
in vivo [18] = details: Kunming, mouse, brain, iv, 10 mg/kg; remark: listed apart in the source
in vivo [19] = details: Kunming, mouse, brain, iv, 10 mg/kg; remark: listed apart in the source

Row | SMILES | half-life at 250 umol/mL [1] [h] | Drug uptake (Liver) | Activity [2] [×10⁻² /hr] | Activity [3] [×10⁻² /hr] | Activity [4] [×10⁻² /hr] | Activity (Plasma [5]) [×10⁻² /min] | Activity (Brain [6]) [×10⁻² /min] | half-life at 250 umol/mL [7] [h] | half-life at 250 umol/mL [8] [h] | Drug metabolism (Brain [9]) | AUCt (Brain [10]) [µg·min/g] | half-life at 250 umol/mL [11] [h] | Drug uptake (Kidney) | half-life at 250 umol/mL [12] [h] | Drug metabolism (Plasma [13]) | Drug uptake (Muscle tissue) | half-life at 250 umol/mL [14] [h] | Activity [15] [×10⁻² /hr] | Drug uptake (Heart) | AUCt (Plasma [16]) [µg/min/mL] | further results
1 | COc1ccc2cc([C@H](C)C(=O)OC[C@H]3O[C@H](O)[C@H](O)[C@@H](O)[C@@H]3O)ccc2c1 | 23.8 | Active | 1.3 | 0.607 | 0.645 | 0.782 | 0.683 | 1.48 | 53.3 | tde | 3930.87 | 1.68 | Active | 107 | Active | Active | 114 | 2.91 | Active | 10353.27 | –
2 | COc1ccc2cc([C@H](C)C(=O)OCC/C(SSCc3ccccc3)=C(\C)N(C)C=O)ccc2c1 | 33.8 | Active | 5.05 | 1.11 | 2.81 | 1.17 | 2.76 | 0.987 | 13.7 | tde | 3307.75 | 0.418 | Active | 24.7 | Active | Active | 62.4 | 2.05 | Active | 8834.7 | –
3 | COc1ccc2cc([C@H](C)C(=O)OCC/C(SSCc3ccccc3)=C(\C)N(C=O)CC(=O)OC[C@H]3O[C@H](O)[C@H](O)[C@@H](O)[C@@H]3O)ccc2c1 | 19.5 | Active | 3.39 | 2.3 | 2.87 | 1.53 | 3.71 | 0.755 | 20.4 | tde | 5669.45 | 0.312 | Active | 24.1 | Active | Active | 30.1 | 3.56 | Active | 13348.87 | –
4 | COc1ccc2cc([C@H](C)C(=O)OCC/C(SSC(C)C)=C(\C)N(C=O)CC(=O)OC[C@H]3O[C@H](O)[C@H](O)[C@@H](O)[C@@H]3O)ccc2c1 | 28.6 | Active | 3.19 | 1.36 | 2.04 | 1.46 | 3.37 | 0.792 | 21.7 | tde | 6140.77 | 0.343 | Active | 34 | Active | Active | 51 | 2.42 | Active | 16185.44 | –
5 | CCSS/C(CCOC(=O)[C@@H](C)c1ccc2cc(OC)ccc2c1)=C(/C)N(C=O)CC(=O)OC[C@H]1O[C@H](O)[C@H](O)[C@@H](O)[C@@H]1O | 25 | Active | 4.34 | 2.55 | 2.95 | 1.77 | 4.74 | 0.657 | 16 | tde | 4716.88 | 0.243 | Active | 23.5 | Active | Active | 27.2 | 2.77 | Active | 12914.16 | –
6 | COc1ccc2cc([C@H](C)C(=O)O)ccc2c1 [NAPROXEN] | – | – | – | – | – | – | – | – | – | – | – | – | – | – | – | – | – | – | – | 3812.35 | MRT (in vivo [17]): 1.41 h; Tmax (in vivo [18]): 0.75 h; Cmax (in vivo [19]): 17100 ng/g
